Experimental data reported in publication PMC6240402 (The Journal of allergy and clinical immunology, 2018).
“Also recorded” adds a separate entry of the source.

Tests used:
sputum eosinophils / AHR = conditions: clinical trial; cited from earlier work
CCR3 [1] = target: T1, CCR3 (Homo sapiens, UniProt P51677); conditions: SB328437; cited from earlier work
T1 sequence (P51677 1-355): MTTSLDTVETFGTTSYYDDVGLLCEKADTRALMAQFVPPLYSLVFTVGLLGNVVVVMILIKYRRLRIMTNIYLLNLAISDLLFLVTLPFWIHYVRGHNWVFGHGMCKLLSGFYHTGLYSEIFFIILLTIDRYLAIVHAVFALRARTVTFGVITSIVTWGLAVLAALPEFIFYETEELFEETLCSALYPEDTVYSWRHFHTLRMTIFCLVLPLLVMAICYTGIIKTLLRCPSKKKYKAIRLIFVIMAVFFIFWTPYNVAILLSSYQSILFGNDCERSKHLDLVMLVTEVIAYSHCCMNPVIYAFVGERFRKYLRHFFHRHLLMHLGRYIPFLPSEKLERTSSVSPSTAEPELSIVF

lung eosinophils = conditions: subcutaneous 100 mg/kg, resuspended with Tween-80; cited from earlier work
[2] = target: T2, CCR3 (human blood eosinophils) (Homo sapiens, UniProt P51677); test: CCR3 surface expression in human blood eosinophils, prolonged exposure; type: cell-based
T2 sequence (P51677 1-355): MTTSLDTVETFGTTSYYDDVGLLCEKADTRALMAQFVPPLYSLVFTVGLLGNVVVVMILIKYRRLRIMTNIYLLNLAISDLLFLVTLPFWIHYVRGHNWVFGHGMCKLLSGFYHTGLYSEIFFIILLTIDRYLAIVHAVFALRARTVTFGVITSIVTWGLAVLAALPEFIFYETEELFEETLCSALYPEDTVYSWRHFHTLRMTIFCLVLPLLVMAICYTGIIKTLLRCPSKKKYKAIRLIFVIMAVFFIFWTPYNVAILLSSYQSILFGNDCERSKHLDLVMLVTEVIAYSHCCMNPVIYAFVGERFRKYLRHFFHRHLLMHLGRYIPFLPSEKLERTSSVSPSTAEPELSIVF
Outline: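 Eosinophils came from blood of mild allergic asthmatic donors, separated on a Ficoll-Paque gradient and then negatively selected. Cells got vehicle or 1 μM inhibitor, with or without CCL11 (12 nM), for 24, 48 or 72 h, refreshed daily with medium plus inhibitor. After blocking with 10% heat-inactivated human AB serum, cells were stained with PE anti-CCR3 (clone 5E8) or isotype control and read by flow cytometry. Surface CCR3 is given as % of vehicle: mean ± SEM, n=3, triplicate.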

[3] = system: CCR3 (AML14.3D10-CCR3 cells); type: cell-based
Outline: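 AML14.3D10-CCR3 cells (an eosinophil-differentiated AML line stably expressing CCR3) were held 24, 48 or 72 h with vehicle or test compound at 1 μM. Medium was replaced daily with fresh complete medium containing compound. Cells were then challenged with CCL11 (12 nM). Each time point was compared with the 24 h point; mean ± SEM, n=3 experiments in triplicate.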

CCR3 [4] = target: T1, CCR3; test: CCR3 surface expression/internalization in AML14.3D10-CCR3 cells; type: cell-based
Outline: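 CCR3-transfected, eosinophil-differentiated AML14.3D10 cells were exposed for 30 min to vehicle, test peptide (0.01–10 μM) or comparator antagonists (1 μM), each with or without CCL11 (12 nM). Longer exposures ran 24–72 h at 1 μM, with daily medium/inhibitor renewal. Cells were blocked with 10% heat-inactivated human AB serum, stained with PE anti-CCR3 (5E8) or isotype, and analysed by flow cytometry. Values are mean ± SEM, n=3, in triplicate.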

Solubility observation = type: physicochemical; conditions: authors' own experience; unsuitable for iv injection
[5] = target: T3, CCR3 (AML14.3D10-CCR3 cells) (Homo sapiens, UniProt P51677); test: Eotaxin-induced chemotaxis of AML14.3D10-CCR3 cells; type: cell-based; conditions: CCL11 12 nM, CCL24 20 nM, CCL26 100 nM
T3 sequence (P51677 1-355): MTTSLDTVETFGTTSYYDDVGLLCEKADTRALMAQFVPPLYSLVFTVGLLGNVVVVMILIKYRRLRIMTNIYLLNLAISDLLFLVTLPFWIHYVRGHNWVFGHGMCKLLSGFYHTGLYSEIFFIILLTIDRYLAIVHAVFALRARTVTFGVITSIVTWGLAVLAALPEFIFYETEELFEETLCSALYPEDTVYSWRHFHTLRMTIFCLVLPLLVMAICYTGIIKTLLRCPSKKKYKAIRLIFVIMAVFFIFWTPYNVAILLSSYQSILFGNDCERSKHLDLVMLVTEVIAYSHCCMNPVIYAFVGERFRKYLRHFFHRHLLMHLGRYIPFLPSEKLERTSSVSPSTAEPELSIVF
Outline: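 Eosinophil-differentiated acute myeloid leukaemia line stably transfected to express CCR3. Cells exposed to the test peptide across 0.001–10 μM as a dose-response, then allowed to migrate for 4 h toward CCL11 (12 nM), CCL24 (20 nM) or CCL26 (100 nM). Read-out is inhibition of chemotaxis.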

[6] = target: T2, CCR3 (human blood eosinophils); test: Eotaxin-induced chemotaxis of blood eosinophils; type: cell-based; conditions: CCL11 12 nM, CCL24 20 nM, CCL26 100 nM
Outline: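 Eosinophils were taken from the blood of mild allergic asthmatic subjects, separated over a Ficoll-Paque Plus gradient, then purified by negative selection with an eosinophil isolation kit. The test peptide was given at 0.001–10 μM, with 4 h chemotaxis toward CCL11 (12 nM), CCL24 (20 nM) or CCL26 (100 nM). IC50 and IC90 were derived from the dose-response inhibition curves.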

CCR3 [7] = target: T1, CCR3; test: 13C HSQC NMR binding to reductively methylated CCR3 positive membranes
Outline: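 13C HSQC spectra recorded on membranes carrying 13C-reductively methylated CCR3 (lysine di-13CH3 label), compared with CCR3-null membranes. Spectra were taken with or without 1 μM CCL11, in the presence or absence of 2 μM test peptide. Binding was judged from spectral comparisons between conditions.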

## NC(=O)c1ccc(CNC(=O)NC[C@H]2CN(Cc3ccc(Cl)c(Cl)c3)CCO2)cc1 [GW766994]
Sputum eosinophils / AHR
  AHR: significant inhibition of AHR
  sputum eosinophils: trend towards inhibition of sputum eosinophils

## COC(=O)[C@H](Cc1ccc([N+](=O)[O-])cc1)NC(=O)c1cccc2ccccc12 [SB328437]
CCR3 [1]
  activity at CCR3 in eosinophils: specific inhibitor of CCR3 in eosinophils
Lung eosinophils
  OVA-induced accumulation of eosinophils in lungs: successfully suppress OVA-induced accumulation of eosinophils in the lungs
[2]; 1 μM, up to 72h
  CCR3 surface levels, prolonged exposure: failed to promote CCR3 cell surface accumulation; also recorded: no significant effect on receptor levels
[3]; AML14.3D10-CCR3, 1 μM, CCL11 12 nM, 72h
  drop in chemotaxis inhibition level over 72h: 13.7%
[3]; equimolar concentrations, 1 μM
  CCL11/CCR3-mediated chemotaxis inhibition relative to R321 and UCB35625: less effective inhibitor of CCL11/CCR3-mediated chemotaxis
CCR3 [4]; effect more pronounced with longer treatment times
  CCR3 internalization (discussion): partially or completely block CCR3 internalization
Solubility observation
  solubility: solubility issues

## CCL11: high affinity agonist chemokine of CCR3
[5]
  induction of chemotaxis, AML14.3D10-CCR3: undergo CCR3-mediated chemotaxis
[2]; CCL11 12 nM alone, 24h, % of vehicle
  CCR3 surface expression, 24h, CCL11 alone: ~ 68%
[2]; CCL11 12 nM alone, 72h, % of vehicle
  CCR3 surface expression, 72h, CCL11 alone: ~ 18%
CCR3 [4]; AML14.3D10-CCR3, CCL11 30 min, flow cytometry
  CCR3 internalized from cell surface: More than 50%
[6]
  induction of chemotaxis, blood eosinophils: undergo CCR3-mediated chemotaxis
CCR3 [7]; 1 μM CCL11 and 2 μM R321
  interference of CCL11 and R321 with each other's binding: neither CCL11 nor R321 interfere with each other’s binding to the receptor
CCR3 [7]; 1 μM CCL11 or 2 μM R321
  effect on CCR3 HSQC signals: specifically reduced the intensity of CCR3 signals

## CCL26: high affinity agonist chemokine of CCR3
[5]
  induction of chemotaxis, AML14.3D10-CCR3: undergo CCR3-mediated chemotaxis
[6]
  induction of chemotaxis, blood eosinophils: undergo CCR3-mediated chemotaxis

B1: CCL24: high affinity agonist chemokine of CCR3 (protein, UniProt O00175 27-119, looked up)
C-C motif chemokine 24: VVIPSPCCMFFVSKRIPENRVVSYQLSSRSTCLKAGVIFTTKKGQQFCGDPKQEWVQRYMKNLDAKQKKASPRARAVAVKGPVQRYPGNQTTC
[5]
  induction of chemotaxis, AML14.3D10-CCR3: undergo CCR3-mediated chemotaxis
[6]
  induction of chemotaxis, blood eosinophils: undergo CCR3-mediated chemotaxis
